For one experiment, the system named is CCRF-CEM. The experiment in a line: Antiproliferative activity against human CCRF-CEM cells after 96 hrs by MTT assay. It is filed as functional, cell-based. An outline of the steps: (§1)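 Exponentially growing cells in RPMI 1640 with 10% FCS were resuspended at 1 × 10⁵ cells/mL in RPMI containing serial dilutions of compound (DMSO solution at 200 µM, diluted in medium). After 96 h at 37 °C, viability was read by MTT. Growth was taken as % of untreated controls, which grew at least three rounds. IC50 came from linear regression, as the mean of three independent determinations.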
For orientation: Tetrazolium dyes change colour on reduction, which living cells bring about.

The subject of the next experiment is MRC5. As to the kind of experiment: Antiproliferative activity against human MRC5 cells after 96 hrs by MTT assay. The format is cell-based. Particulars: MRC5, 96 h. Summed up: as §1
The target in experiment [1] is T1, DNA topoisomerase 1 (Homo sapiens) (UniProt P11387).
T1 sequence (whole entry): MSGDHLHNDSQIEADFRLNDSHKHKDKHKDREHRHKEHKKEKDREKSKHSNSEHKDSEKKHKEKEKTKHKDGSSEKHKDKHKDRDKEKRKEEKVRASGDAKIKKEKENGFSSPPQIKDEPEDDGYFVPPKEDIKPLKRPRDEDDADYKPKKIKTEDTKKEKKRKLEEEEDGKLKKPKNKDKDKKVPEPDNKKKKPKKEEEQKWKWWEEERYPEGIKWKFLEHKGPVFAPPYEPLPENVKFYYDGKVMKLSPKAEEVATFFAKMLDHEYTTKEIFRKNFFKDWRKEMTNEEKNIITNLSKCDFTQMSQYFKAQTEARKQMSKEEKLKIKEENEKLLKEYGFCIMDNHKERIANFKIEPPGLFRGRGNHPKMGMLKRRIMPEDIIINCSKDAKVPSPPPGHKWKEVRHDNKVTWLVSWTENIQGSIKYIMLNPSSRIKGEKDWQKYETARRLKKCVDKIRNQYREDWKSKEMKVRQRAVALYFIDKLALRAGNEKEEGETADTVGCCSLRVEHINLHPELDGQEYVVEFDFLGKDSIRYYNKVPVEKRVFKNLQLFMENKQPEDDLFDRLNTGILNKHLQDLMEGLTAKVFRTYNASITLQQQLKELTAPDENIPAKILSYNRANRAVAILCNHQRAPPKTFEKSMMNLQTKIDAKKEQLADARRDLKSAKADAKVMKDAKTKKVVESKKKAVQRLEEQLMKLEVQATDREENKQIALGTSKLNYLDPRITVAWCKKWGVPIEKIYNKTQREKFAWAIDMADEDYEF
As to the kind of experiment: Inhibition of DNA topoisomerase 1-mediated supercoiled pBR322 DNA relaxation at 25 uM by agarose gel electrophoresis.

The next experiment deals with XF498. The experiment in a line: Antiproliferative activity against human XF498 cells after 96 hrs by MTT assay. The format is functional, cell-based. Particulars: XF498, 96 h. Summed up:
(§2)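 Solid-tumor cells in their specific media with 10% FCS were seeded at 5 × 10⁴ cells/mL and left to adhere 16 h. Serially diluted compound was then added (DMSO solution at 200 µM, diluted in medium). MTT viability was read 4 days later. IC50 came from linear regression against untreated controls, which grew at least three rounds, as the mean of three independent determinations.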

Another experiment has as its system HT-29. As to the kind of experiment: Antiproliferative activity against human HT-29 cells after 96 hrs by MTT assay. It is filed as functional, cell-based. Particulars: Homo sapiens, HT-29, 96 h. Summed up: as §2
Experiment [2] addresses T1, DNA topoisomerase 1 (Homo sapiens). The experiment in a line: Inhibition of DNA topoisomerase 1-mediated supercoiled pBR322 DNA relaxation at 5 uM by agarose gel electrophoresis.
The next experiment concerns MT4. The experiment in a line: Antiproliferative activity against human MT4 cells after 96 hrs by MTT assay. It is filed as functional, cell-based. The conditions noted are these: Homo sapiens, MT4, 96 h. An outline of the steps:
as §1

The target in experiment [3] is T2, DNA ligase (Enterobacteria phage T4) (UniProt P00970).
T2 sequence (whole entry): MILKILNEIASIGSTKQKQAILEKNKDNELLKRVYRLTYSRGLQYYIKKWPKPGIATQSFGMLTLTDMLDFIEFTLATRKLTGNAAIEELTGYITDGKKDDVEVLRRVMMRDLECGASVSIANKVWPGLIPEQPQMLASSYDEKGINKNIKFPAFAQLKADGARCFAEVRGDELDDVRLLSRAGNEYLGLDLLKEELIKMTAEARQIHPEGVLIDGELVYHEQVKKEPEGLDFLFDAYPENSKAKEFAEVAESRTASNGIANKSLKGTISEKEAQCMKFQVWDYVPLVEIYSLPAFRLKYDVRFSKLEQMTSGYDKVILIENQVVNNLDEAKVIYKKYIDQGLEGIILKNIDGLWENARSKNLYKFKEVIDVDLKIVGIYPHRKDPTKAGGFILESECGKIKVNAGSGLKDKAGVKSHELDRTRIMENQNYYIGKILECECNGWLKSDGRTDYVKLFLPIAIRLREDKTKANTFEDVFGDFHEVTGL
The experiment in a line: Inhibition of T4 DNA ligase by DNA unwinding assay. Particulars: Tequatrovirus T4. Summed up:
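EcoRI-linearized pBR322 (0.1 µg) in 30 mM Tris-HCl pH 7.8, 10 mM MgCl2, 10 mM DTT and 0.5 mM ATP was equilibrated with compound 30 min at 20 °C. Excess T4 DNA ligase was then added for 30 min at 20 °C, and reactions were stopped at 55 °C. After phenol extraction, products were resolved on 1% agarose gels.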

For another experiment, the system named is SF-268. The experiment in a line: Antiproliferative activity against human SF-268 cells after 96 hrs by MTT assay. It is filed as functional, cell-based. Particulars: SF-268, 96 h. An outline of the steps:
as §2

The test system of the next experiment is HeLa. The experiment in a line: Antiproliferative activity against human HeLa cells after 96 hrs by MTT assay. The format is functional, cell-based. Summed up:
as §2

The target in experiment [4] is T1, DNA topoisomerase 1 (Homo sapiens). The experiment in a line: Inhibition of DNA topoisomerase 1-mediated supercoiled pBR322 DNA relaxation at 5 to 10 uM by agarose gel electrophoresis.
For another experiment, the system named is ACHN. The experiment in a line: Antiproliferative activity against human ACHN cells after 96 hrs by MTT assay. It is filed as functional, cell-based. Summed up: as §2
For another experiment, the system named is MCF7. As to the kind of experiment: Antiproliferative activity against human MCF7 cells after 96 hrs by MTT assay. The format is functional, cell-based. The conditions noted are these: MCF7, 96 h. An outline of the steps: as §2
Experiment [5] deals with DNA topoisomerase 2-alpha (Homo sapiens) (UniProt P11388). As to the kind of experiment: Inhibition of DNA topoisomerase 2-mediated negatively supercoiled pBR322 relaxation.
DNA topoisomerase 2-alpha (Homo sapiens), sequence (P11388 whole entry): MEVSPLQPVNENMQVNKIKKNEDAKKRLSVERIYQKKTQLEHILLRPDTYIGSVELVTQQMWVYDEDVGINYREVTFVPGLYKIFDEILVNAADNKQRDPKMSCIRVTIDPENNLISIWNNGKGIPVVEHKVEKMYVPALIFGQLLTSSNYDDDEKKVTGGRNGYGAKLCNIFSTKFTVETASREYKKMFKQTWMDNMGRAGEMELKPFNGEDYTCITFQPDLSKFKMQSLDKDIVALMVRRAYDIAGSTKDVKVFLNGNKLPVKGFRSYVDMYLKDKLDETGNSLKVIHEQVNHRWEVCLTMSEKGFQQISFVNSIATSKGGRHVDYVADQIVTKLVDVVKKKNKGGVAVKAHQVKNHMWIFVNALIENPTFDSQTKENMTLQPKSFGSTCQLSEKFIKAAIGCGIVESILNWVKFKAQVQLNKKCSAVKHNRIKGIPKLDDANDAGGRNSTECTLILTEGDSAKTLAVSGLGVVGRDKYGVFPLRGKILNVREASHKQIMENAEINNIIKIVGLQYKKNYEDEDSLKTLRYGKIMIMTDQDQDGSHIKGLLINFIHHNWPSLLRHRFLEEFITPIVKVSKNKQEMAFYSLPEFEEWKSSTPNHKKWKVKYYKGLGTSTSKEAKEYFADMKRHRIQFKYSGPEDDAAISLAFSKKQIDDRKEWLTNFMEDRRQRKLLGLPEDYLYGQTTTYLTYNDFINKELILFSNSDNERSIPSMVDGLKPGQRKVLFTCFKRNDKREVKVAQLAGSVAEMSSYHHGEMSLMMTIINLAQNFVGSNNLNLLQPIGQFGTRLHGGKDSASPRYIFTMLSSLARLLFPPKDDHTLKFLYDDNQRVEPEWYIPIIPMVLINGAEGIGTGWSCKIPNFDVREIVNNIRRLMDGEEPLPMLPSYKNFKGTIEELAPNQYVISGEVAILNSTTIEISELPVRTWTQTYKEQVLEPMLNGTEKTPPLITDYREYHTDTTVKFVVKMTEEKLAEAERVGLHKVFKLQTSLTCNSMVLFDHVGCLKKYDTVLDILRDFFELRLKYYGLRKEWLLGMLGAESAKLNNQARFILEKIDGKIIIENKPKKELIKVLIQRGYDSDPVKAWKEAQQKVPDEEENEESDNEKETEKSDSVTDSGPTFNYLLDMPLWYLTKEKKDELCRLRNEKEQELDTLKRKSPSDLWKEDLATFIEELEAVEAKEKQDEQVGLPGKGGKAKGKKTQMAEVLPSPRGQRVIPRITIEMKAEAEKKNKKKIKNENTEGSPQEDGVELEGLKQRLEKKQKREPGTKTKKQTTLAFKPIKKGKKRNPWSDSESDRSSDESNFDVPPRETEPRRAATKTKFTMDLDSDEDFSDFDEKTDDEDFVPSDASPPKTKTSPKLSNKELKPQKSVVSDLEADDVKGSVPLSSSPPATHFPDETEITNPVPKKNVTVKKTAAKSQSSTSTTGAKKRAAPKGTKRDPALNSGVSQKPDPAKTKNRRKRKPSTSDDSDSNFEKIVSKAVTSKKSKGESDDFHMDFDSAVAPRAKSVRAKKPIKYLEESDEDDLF
The next experiment relates to CCRF-SB. As to the kind of experiment: Antiproliferative activity against human CCRF-SB cells after 96 hrs by MTT assay. The format is functional, cell-based. An outline of the steps: as §1

Calls of active or inactive are those of the source. The calls are words filed in the database; no cut-off is given here.

As a reminder, the IC50 is the concentration that gives 50% inhibition. Read a high IC50 as a need for much substance. `COc1cccc2c1C(=O)c1c(O)c3c(c(O)c1C2=O)C[C@@](O)(C(=O)CO)C[C@@H]3O[C@H]1C[C@H](N)[C@H](O)[C@H](C)O1` [DOXORUBICIN]: the IC50 came to 20 nM in the experiment on CCRF-CEM; 300 nM with MRC5; 160 nM in the experiment on XF498; 2 nM in the experiment with HT-29; 3 nM in the experiment with MT4; 200 nM in the experiment on SF-268. Moreover, the result in [1], in experiment [2] and in experiment [3] was Active.

`CCCc1ccc(N2C(=O)NC3(CSC4=C3C(=O)c3ncccc3C4=O)C2=O)cc1` (racemic): the IC50 in the experiment with HeLa turned out to be 5 nM; with CCRF-CEM it was 1 nM; in the experiment on MRC5, 850 nM; in the experiment with XF498, 450 nM; with HT-29 it was 1 nM; in the experiment on MT4, 1 nM. Further, the IC50 with SF-268 is 300 nM; in the experiment on ACHN it was 1 nM; with MCF7 it was 2 nM; with CCRF-SB, 2 nM. Besides, the outcome in experiment [4] was inactive. The Activity entry in [5] is “Dose-dependent effect”.

The values are drawn from ChEMBL document CHEMBL1151746, “Antitumor agents 6. Synthesis, structure-activity relationships, and biological evaluation of spiro[imidazolidine-4,3'-thieno[2,3-g]quinoline]-tetraones and spiro[thieno[2,3-g]quinoline-3,5'-[1,2,4]triazinane]-tetraones with potent antiproliferative activity” (J Med Chem, 2008).
